sPLA2-III inh – Inhibits HGIII-sPLA2 liposome hydrolysis, primary screen. Q9NZ20. inhibition, % at 12.2 µM. 0.56% of 370,000 active. QFRET BODIPY PC-A2 liposome hydrolysis, fluorescence;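 active = inhibition above mean plus 3 SD of compounds lying within the high and low control bounds, cut at about 19% in these data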;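 also: 0% = median of test compound wells and 100% = no enzyme DMSO wells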
Target sequence (Q9NZ20 whole entry, looked up): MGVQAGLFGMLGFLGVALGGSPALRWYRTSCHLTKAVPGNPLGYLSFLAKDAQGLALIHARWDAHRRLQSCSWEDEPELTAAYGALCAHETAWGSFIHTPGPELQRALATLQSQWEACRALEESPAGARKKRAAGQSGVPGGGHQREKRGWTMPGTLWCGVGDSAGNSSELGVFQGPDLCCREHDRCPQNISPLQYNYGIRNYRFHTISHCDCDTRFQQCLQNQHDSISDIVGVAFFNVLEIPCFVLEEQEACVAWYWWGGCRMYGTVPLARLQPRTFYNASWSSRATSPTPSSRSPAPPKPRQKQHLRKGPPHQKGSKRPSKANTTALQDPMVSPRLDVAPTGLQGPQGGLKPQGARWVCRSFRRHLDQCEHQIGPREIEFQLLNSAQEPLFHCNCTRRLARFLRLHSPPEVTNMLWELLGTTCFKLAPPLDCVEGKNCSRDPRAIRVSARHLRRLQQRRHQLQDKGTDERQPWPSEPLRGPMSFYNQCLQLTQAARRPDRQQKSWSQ
ARFGAP1 inh – rat ARFGAP1 inhibition; Q62848; inhibition, % at 16.5 µM; Arfgap1-stimulated ARF1 GTP hydrolysis, GDP FP detection; 0.26% of 360,000 active;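 active = inhibition above a per-plate limit, mean inhibition of low control wells plus 3 SD, cut at about 25% in these data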;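 also: 0% = DMSO wells with enzyme and 100% = wells lacking Arfgap1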
Target sequence (Q62848 1-136 limits assumed): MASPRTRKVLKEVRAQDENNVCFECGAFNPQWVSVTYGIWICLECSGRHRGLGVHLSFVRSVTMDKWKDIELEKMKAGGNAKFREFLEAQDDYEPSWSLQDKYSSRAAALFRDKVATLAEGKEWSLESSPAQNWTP
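Material: truncated rat Arfgap1 GAP domain; Incubation: compound-enzyme preincubation 20 min, reaction 120 min, detection 60 min, 25 °C; Read-out: percent inhibition of Arfgap1-stimulated GTP hydrolysis; Technique: FP, GDP Alexa 633 tracer displaced from anti-GDP antibody, 620/688 nm; Controls: No-Arfgap1 wells (100%) versus DMSO full-reaction wells (0%); Replication: single well per compound.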
PLCg1 inh – PLC-gamma1 (human) inhibition, primary screen. P19174. purified PLC-gamma1, fluorogenic substrate, fluorescence. inhibition, % at 12.2 µM. 0.84% of 370,000 active. AID 720700; in the data active = inhibition above about 9.5%
PLC-beta3 inh – PLC-beta3 (human) inhibition, primary screen | 0.18% of 370,000 active | Q01970 | inhibition, % at 12.2 µM | Purified PLC-beta3, fluorogenic substrate, fluorescence; in the data active = inhibition above about 11%;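 also: 0% = median of compound wells on plate and 100% = full blocker control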
ASAP1 GAP inh – ASAP1 ArfGAP inhibition. ASAP1-stimulated ARF1 GTP hydrolysis, GDP FP detection. 0.19% of 360,000 active. inhibition, % at 16.5 µM; in the data active = inhibition above about 25%;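 also: 0% = vehicle with enzyme and substrate and 100% = no enzyme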
hGIII sPLA2 conf – human GIII-sPLA2 inhibition, confirmation; 34% of 2,000 active; shares compounds with sPLA2-III inh; AID 743280; recombinant hGIII-sPLA2, BODIPY PC-A2 QFRET fluorescence; inhibition, % at 12.2 µM;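 active = mean inhibition across triplicates above the hit cutoff set in the earlier primary screen, cut at about 19% in these data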;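 also: 0% = enzyme with DMSO and 100% = DMSO wells lacking enzyme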
535nm interf – optically interferes with 535nm fluorescence in sPLA2 counter-screen; shares compounds with sPLA2-III inh; BODIPY FL product fluorescence interference, QFRET; inhibition, % at 12.2 µM; 8.5% of 2,000 active;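 active = average inhibition above the solvent-only control mean plus 3 SD, cut at about 6% in these data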;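 also: 0% = DMSO with substrate plus product and 100% = DMSO with substrate alone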
535nm interf DR – interferes with 535nm fluorescence in dose response counter-screen. 240 tested, under 10 active. IC50, µM. BODIPY FL product fluorescence interference, cell-free. shares compounds with sPLA2-III inh;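 active = IC50 at or below 10 µM; inactive = IC50 above 10 µM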
* = called active by the depositor; i = inactive; . = no result given. Only some compounds are listed: those with a hit (about 1.9% of all), similar ones and a draw of the others.

SMILES	sPLA2-III inh	ARFGAP1 inh	PLCg1 inh	PLC-beta3 inh	ASAP1 GAP inh	hGIII sPLA2 conf	535nm interf	others
O=C(NC(=S)Nc1ccc(S(=O)(=O)N2CCCCC2)cc1)c1cccs1	19*	-2	1	2	-7	19*	-4
COc1cccc(-c2cc3c(c4c2ccn4C)C2CCC3C2)c1 (stereo not given)	19*	-7	-26	-42	-1	-5	2
CS(=O)(=O)N1CCN(c2ccccc2NC(=S)NC(=O)c2cccs2)CC1	1	-7	1	-2	0	.	.
CC(C)C[C@H]1COc2cccc(F)c2S(=O)(=O)N1C	0	.	0	-3	.	.	.
CCOC(=O)C1=C(C(=O)OCC)C2N(Cc3ccc(C(F)(F)F)cc3)c3ccccc3[C@@]23C[C@@H](C(=O)OC)N(S(=O)(=O)c2ccc(OC)cc2)C3=N1 (stereo not given in full)	3	5	-7	-9	10	.	.
OCCCN1CCC2(CCC(c3ccccc3)CC2)C1 (stereo not given)	0	.	1	1	.	.	.
CC(C)(Oc1ccc(Cl)cc1)C(=O)Nc1ccncc1	-3	9	0	4	-16	.	.
Cc1ccc(-c2cc(C(=O)NN=Cc3c(O)ccc4ccccc34)[nH]n2)cc1C	26*	.	-30	-41	.	-17	-10
Cc1nc(N2CCCCC2C)c2nnn(Cc3ccccc3)c2n1 (stereo not given)	-3	.	0	3	.	.	.
COC(=O)c1cc(-c2cccc(OC(F)(F)F)c2)c(=O)n2c1CCC2	4	.	-13	-16	.	.	.
N#Cc1c(Cl)nsc1NN	20*	6	-8	-9	-6	19	14*
C#CCNC(=O)CSCc1nc(-c2ccc(OCC)cc2)oc1C	-2	.	-1	1	.	.	.
CCN(CC)c1ccc(N=Nc2nn(C)c(C)c2[N+](=O)[O-])cc1	23*	7	9	4	-7	39*	4	535nm interf DR=>122
COC(=O)COc1ccc2c(c1)O/C(=C\c1cccc([N+](=O)[O-])c1)C2=O	-1	7	-5	-7	-5	.	.
COc1ccc(-n2cc(COC(=O)NCCc3c[nH]c4ccccc34)nn2)cc1	-81	.	0	-4	.	.	.
C=CCOC(=O)N[C@H](c1ccc2ccccc2c1)[C@H](C)/C=C/CC(=O)OC	-11	.	-1	-5	.	.	.
Cc1ccc(S(=O)(=O)N2CCN(C(=O)c3cccn3C)CC2)cc1	2	.	0	-3	.	.	.
COc1ccccc1-c1cc2c(c3c1ccn3C)C1CCC2C1 (stereo not given)	22*	7	-6	-10	8	4	-3
COC(=O)[C@]12C[C@H](CC(=O)N3CCN(C(=O)c4ccco4)CC3)C(=O)N(Cc3ccc(Cl)cc3Cl)C1=C[C@H](C1CCCC1)O[C@@H]2C	-5	.	5	0	.	.	.
S=c1[nH]nc(COc2ccccc2)n1-c1ccc(Cl)cc1	22*	10	3	-7	0	33*	-1	535nm interf DR=>122
CCN(CC)CCn1c(-c2ccccc2)nc(=S)c2c1CC(C)(C)OC2	21*	3	7	5	1	0	-1
CCn1c(-c2cccc(Br)c2)n[nH]c1=S	23*	9	3	-8	5	34*	-3	535nm interf DR=>122
CCOC(=O)C(=O)NNc1ccc(F)cc1	21*	-8	-2	-2	5	-2	-4
O=C(CN1C(=O)/C(=C/c2ccccc2)SC1=S)NNC(=O)c1ccccc1O	20*	8	1	-1	10	15	-4
CCOC(=O)c1sc2nc(C)nc(NCCc3ccc(S(N)(=O)=O)cc3)c2c1C	-1	-3	-6	-11	-2	.	.
SMILES	sPLA2-III inh	ARFGAP1 inh	PLCg1 inh	PLC-beta3 inh	ASAP1 GAP inh	hGIII sPLA2 conf	535nm interf	others
COc1ccc(-c2nnc3n2N=C(c2cccc([N+](=O)[O-])c2)CS3)cc1	7	.	2	-2	.	.	.
CN1C2=N[C@@H](c3ccccc3)CC(=O)N2/C(=C\c2ccccc2)[C@H]1c1ccccc1	-4	.	5	1	.	.	.
CCCCCC(=O)NNC(=S)NC(=O)c1ccccc1[N+](=O)[O-]	21*	2	-2	-3	6	33*	-2	535nm interf DR=>122
O=C(NCCCn1ccnc1)c1ccc(Cl)cc1	21*	4	5	-1	9	-4	-6
Cc1cc(C(=O)N/N=C/c2cccc([N+](=O)[O-])c2O)n[nH]1	0	0	3	-1	-12	.	.
Cc1cccc2c1N(CCCOc1ccccc1)C(=O)C2=O	21*	-20	2	2	-15	18	-4
CCCCn1c(-c2nn(C)c(C)c2Cl)n[nH]c1=S	20*	-6	1	0	-5	24*	-4
COc1ccc(S(=O)(=O)N2CCCCCC2)cc1C(=O)N(C)CC(=O)Nc1ccccc1Cl	-10	15	-3	-1	-2	.	.
COc1ccccc1NC(=O)c1ccccc1C(=O)O	8	-19	-3	1	0	.	.
O=c1oc2cc(O)ccc2s1	20*	18	0	2	4	4	-2
Cc1ccc(C2CC(c3ccc(Br)cc3)=NN2C(=O)CSC2=NN3CCCC(=O)N=C3S2)cc1 (stereo not given)	5	-1	4	-6	-8	.	.
N=C1C(c2nc3ccccc3[nH]2)=C(O)CN1c1ccccc1	22*	-7	-6	-5	7	14	-5
COc1cccc(NC(=S)NNC(=O)c2ccccc2OC(F)F)c1	25*	4	9	1	8	31*	6
COc1cccc(-c2nc(CS(=O)(=O)CC(=O)Nc3cccc(C(C)=O)c3)c(C)o2)c1	-25	4	-5	-10	-4	.	.
Cc1ccccc1OCCCN1C(=O)C(=O)c2cccc(C)c21	28*	-9	3	2	-10	38*	-2	535nm interf DR=>122
CCN1CCN(c2ccc(S(=O)(=O)N3CCCCC3)cc2NC(=O)/C=C/c2ccc(F)cc2)CC1	-13	12	0	0	6	.	.
CCOC(=O)C1CCCN(C(=O)c2cc3ncc(Br)cn3n2)C1 (stereo not given)	21*	2	-7	-4	1	0	-9
CCOC(=O)C1CCN(C(=O)C(Cc2ccc3c(c2)OCO3)NC(C)=O)CC1 (stereo not given)	2	.	1	1	.	.	.
COc1cc(C(=O)NC(=S)NNC(=O)c2cnccn2)cc(OC)c1OC	21*	0	-4	-11	0	10	-6
CCOCCCNC(=S)Nc1ccc(Br)cc1Cl	20*	3	1	-6	-4	5	-6
Cc1cccc2sc(NNC(=O)C3=COCCO3)nc12	21*	8	4	1	9	23*	-7

Screening results: PubChem BioAssay, The Scripps Research Institute Molecular Screening Center
